Sampled rows, rich in hits. Any-hit rate of the full collection: about 1.4%.
KLK5 inh: human KLK5 protease inhibitors, primary screen, biochemical, 1536-well. Kallikrein-5 (Homo sapiens), Q9Y337. recombinant hK5, fluorogenic AMC substrate cleavage. inhibition, % at 5 µM. 0.59% of 210,000 active. AID 873, 2007;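 active = inhibition of 40% or more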;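 note: 0% = enzyme controls without compound and 100% = no-enzyme blanks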
Thrombin inh: human alpha-thrombin inhibitors, primary screen, counter-screen for coagulation protease inhibitor project, biochemical, 1536-well, fluorogenic AMC substrate. Prothrombin (Homo sapiens), P00734. Boc-VPR-AMC fluorogenic substrate cleavage. inhibition, % at 5 µM. 0.26% of 220,000 active;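 active = inhibition at or above 40%; inactive = inhibition below 40%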;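 note: 0% = enzyme with no compound and 100% = wells without enzyme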
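Test system: human alpha-thrombin; medium: pH 7.5 Tris-saline with Tween 20; times: reaction at room temperature; signal: AMC fluorescence at 355 nm excitation and 460 nm emission; also added: Boc-VPR-AMC substrate, 15 µM final; dosing: one concentration per compound, 5 µM, with 0.2% DMSO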
FXIa inh: human FXIa protease inhibitors, primary screen, biochemical, 1536-well; inhibition, % at 5 µM; 0.14% of 220,000 active; Coagulation factor XI (Homo sapiens), P03951; purified FXIa, Boc-Glu-Ala-Arg-AMC fluorogenic substrate;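 active = inhibition of at least 40%; inactive = inhibition below 40%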;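 note: fluorescence of freed AMC excited at 355 nm; 0% = enzyme without compound and 100% = no enzyme blank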
Calpain2 inh: inhibitors of pig calpain II, primary screen, biochemical, fluorogenic peptide substrate, 1536-well; purified calpain II, 30 min; inhibition, % at 16 µM; 0.37% of 220,000 active; AID 1236, 2008;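 active = inhibition above about 50%, limit read from the data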
FXIIa inh 1536: human FXIIa protease inhibitors, primary screen, biochemical, 1536-well | purified FXIIa, Boc-QGR-AMC fluorogenic substrate, 2 h | inhibition, % at 5 µM | 0.3% of 220,000 active | AID 800, 2007; in the data active = inhibition above about 40%;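 note: 0% = enzyme with no compound and 100% = blank without enzyme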
Target sequence (P00748 20-372 limits assumed): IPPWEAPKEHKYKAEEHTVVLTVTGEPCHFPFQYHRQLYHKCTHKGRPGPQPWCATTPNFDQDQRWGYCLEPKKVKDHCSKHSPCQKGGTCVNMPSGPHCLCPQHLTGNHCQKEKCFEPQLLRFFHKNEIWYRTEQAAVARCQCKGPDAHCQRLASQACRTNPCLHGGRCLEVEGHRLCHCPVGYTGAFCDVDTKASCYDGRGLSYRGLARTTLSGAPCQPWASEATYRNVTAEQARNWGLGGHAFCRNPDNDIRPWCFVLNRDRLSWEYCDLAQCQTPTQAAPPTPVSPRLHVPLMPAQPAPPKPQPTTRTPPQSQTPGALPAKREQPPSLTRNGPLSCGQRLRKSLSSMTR
Target sequence (P00748 373-615 limits assumed): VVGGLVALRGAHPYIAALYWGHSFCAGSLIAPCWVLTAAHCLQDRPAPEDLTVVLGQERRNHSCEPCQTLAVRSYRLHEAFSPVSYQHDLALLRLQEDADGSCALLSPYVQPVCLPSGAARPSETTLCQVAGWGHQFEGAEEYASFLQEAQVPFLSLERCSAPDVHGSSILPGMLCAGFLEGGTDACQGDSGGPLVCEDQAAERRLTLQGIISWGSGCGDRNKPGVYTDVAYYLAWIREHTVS
The depositor's hits bear a star; i = inactive; . = not tested or not shown.

SMILES	KLK5 inh	Thrombin inh	FXIa inh	Calpain2 inh	FXIIa inh 1536
CCN(CC)S(=O)(=O)c1ccc2c(c1)c(=O)c(C(=O)NCCOC)cn2C	1	-4	-4	4	5
O=C(NCc1ccccc1)c1ccc2c(c1)OCCO2	0	-4	0	-2	6
CC(O)CN=c1cc(-c2ccccc2)oc2ccc(Cl)cc12 (configuration not stated)	68*	15	-4	21	16
COc1cc2nc(=S)n3[nH]c(CCn4nc(C)cc4C)nc3c2cc1OC	18	-1	10	3	18
COc1ccc(N2CCN(c3nc(NC(C)(C)C)nc(N4CCCCC4)n3)CC2)cc1	-15	11	4	65*	4
Cc1ccc(NC(=O)c2cc(N3C(=O)C4CCCCC4C3=O)ccc2N2CCOCC2)cc1 (configuration not stated)	3	-6	-3	68*	6
O=c1c2c(-c3ccccc3)csc2ncn1/N=C/c1cccc([N+](=O)[O-])c1O	.	0	6	-7	11
CCc1cc2c(=O)c(-c3nc(C)cs3)coc2cc1OC(C)C(=O)NCCO (configuration not stated)	-9	-4	10	55*	14
O=S(NC1CCCCC1)C12CC3CC(CC(C3)C1)C2 (configuration not stated)	-13	3	42*	28	62*
O=C(NCc1nnc(SCC(=O)N2CCCC2)o1)c1c(F)cccc1Cl	-6	-2	-1	-32	8
COc1ccc(CC(NC(C)=O)C(=O)NC2CCN(S(=O)(=O)c3ccccc3)CC2)cc1OC (configuration not stated)	-73	-5	1	20	-1
O=C(O)c1cccc(N/N=C/C2=C(Cl)c3cc(Cl)ccc3SC2)c1	-2	2	1	58*	4
CCN(CC)C(=O)CN1CCN(c2ncccn2)CC1	64*	33	4	4	10
O=C(c1ccc(=O)n(Cc2ccccc2)n1)N1CCN(C/C=C/c2ccccc2)CC1	-10	4	2	-20	19
COc1ccc(C(=O)n2nc(-c3ccccc3)nc2N)cc1OC	41*	26	13	-41	10
COc1ccc([N+](=O)[O-])c2c(=O)ccoc12	-17	-10	0	7	5
O=[N+]([O-])c1cc(Cl)ccc1-c1nc(-c2ccccc2)no1	75*	34	12	17	40
O=C(NCc1ccccc1)C1CCCN1S(=O)(=O)c1cccc2cccnc12 (configuration not stated)	46*	-9	-9	7	1
CC(=O)c1ccc(-n2c(C)ccc2-c2ccccc2)cc1	20	8	8	25	15
CCOC(=O)c1cc(NC(=O)N2CCCc3ccccc32)c(C)nc1C	5	-3	-11	29	-2
COc1ccc(NC(=S)N(CCCN2CCOCC2)Cc2cn(C)c3ccccc23)cc1	-12	0	4	54*	9
Cc1ccc(NC(=O)/C(CN(C)C)=N\O)cc1	11	-1	16	25	42*
Cc1cc(/C=C(\C#N)C(=O)Nc2ccc(Cl)cc2)c(C)n1-c1ccc(N2CCOCC2)c([N+](=O)[O-])c1	-4	4	12	-36	20
COc1ccc(NC(=O)CSc2nnc(CNC(=O)c3ccco3)o2)c(OC)c1	-7	-5	0	-42	6
CCCCN(CCCC)C(=O)/C=C/c1cccc([N+](=O)[O-])c1	-14	5	-17	62*	-9
SMILES	KLK5 inh	Thrombin inh	FXIa inh	Calpain2 inh	FXIIa inh 1536
Nc1nc(SCC(=O)Nc2ccc(S(N)(=O)=O)cc2)n[nH]1	13	-7	-2	-9	2
COC(=O)c1cc2c(cc1N)OCCO2	3	-14	0	-31	1
Cc1ccc(CSC2=NCCN2C(=O)c2ccco2)cc1	41*	-5	-10	27	1
CC1OC2(OC1C)C(=O)Nc1ccccc12 (configuration not stated)	-1	1	6	7	30
O=C(NCc1cccnc1)c1ccc2c(=O)n(CCCN3CCCC3=O)c(=S)[nH]c2c1	-7	-1	-6	84*	9
CC(=O)c1ccc(NC(=S)Nc2cccc3cnccc23)cc1	13	19	65*	11	11
COC(=O)C1=C(C)NC2=C(C(=O)CC(C)(C)C2)C1c1cccc(C)n1 (configuration not stated)	15	0	5	-194	10
CCC1(CC)N=C(c2ccccc2)C(=S)N1	7	-4	0	-29	11
CC1CCN(c2ccc(C=O)o2)CC1	-9	-3	-5	-14	1
Cc1cc(O)c(C(C)C)cc1NC(=O)Nc1cccc2ccccc12	-7	-7	3	-14	4
COc1ccc2[nH]c3c(c2c1)CCC/C3=N\N	2	0	1	-36	2
CCOC(=O)N1CCN(C(=O)c2ccc3c(=O)n(Cc4ccc(OC)cc4)c(=S)[nH]c3c2)CC1	48*	15	14	-16	18
Cc1ccc(C)c(C(=O)NC2CC(C)(C)NC(C)(C)C2)c1	-3	-11	-6	-9	-9
CC(=O)NC1C(=O)N(C)c2ccc(Br)cc21 (configuration not stated)	45*	15	16	5	21
COc1cccc(C(=O)Nc2sc3c(c2C#N)CCN(C(C)=O)C3)c1	42*	4	30	35	26
CC(=O)c1sc(=S)n(-c2ccccc2)c1C	13	14	11	18	23
COC(=O)c1ccc(Nc2nc(C)cc(=O)[nH]2)cc1	-16	3	24	28	41*
O=C(COC(=O)c1ccccc1O)NCCCc1ccccc1	.	-2	0	-4	7
Cc1sc(NC(=O)c2ccccc2)c(C(=O)N2CCN(C)CC2)c1C	2	-6	4	-20	4
O=c1c2sc3nc(N4CCOCC4)c4c(c3c2nnn1Cc1ccccc1)CCCC4	-1	1	-9	-170	10
Cc1ccc(CN2CCN(Cc3cnn(-c4ccc(F)cc4)c3)CC2CCO)o1 (configuration not stated)	2	-4	0	-17	9
Clc1ccccc1-c1nc(-c2cccnc2)no1	57*	16	9	10	15
Cc1noc(C)c1CSc1nc2ccccc2c(=O)n1-c1ccc(F)cc1F	-3	0	26	77*	43*
COc1ccc(/C(N)=N/OC(=O)Cc2ccccc2[N+](=O)[O-])cc1	-7	2	7	57*	15
